Measurements from different studies.
Cell line: Vero
Read-out: cell growth or viability

Nc1nc(N)c(CNCCc2ccccc2Cl)c(C2CC2)n1
IC50 (SRB): 67 µM

FC(F)(F)Oc1ccc(Oc2ccc(CNCCNC3C4CC5CC(C4)CC3C5)cc2)cc1 (stereo not drawn)
IC50 (18 h): 3.9 µg/mL

CSc1c2c3c(n1C)C(=O)C(=O)C(Cl)=C3NCC2
IC50 (MTT; 72 h): > 17.7 µM

N#CCCCOc1ccc(Oc2ccccc2)cc1
CC50 (72 h): > 20 µM

C[C@H]1O[C@H](O[C@H]2CC[C@H](n3ccc(NC(=O)c4ccc(NC(=O)[C@@](C)(N)CO)cc4)nc3=O)O[C@@H]2C)[C@H](O)[C@@H](O)[C@@H]1N(C)C
IC50: > 100 µM

CCCCCCCCn1cc(CN2CCC3(CC2)OCCO3)c2ccc(OC)cc21
IC50: 46 µM

NNC(=O)c1ccncc1
IC50 (18 h): 18000 µg/mL

CN(C)c1ccc(C(Nc2nc3c(-c4ccc([N+](=O)[O-])cc4)nn(-c4ccccc4)c3s2)P(=O)(Oc2ccccc2)Oc2ccccc2)cc1 (stereo not drawn)
IC50 (SRB): > 100 µM

Nc1nc(N)c(CNCCc2ccc(Cl)cc2Cl)c(C2CC2)n1
IC50 (SRB): 31 µM

O=[N+]([O-])c1ccc(-c2nn(-c3ccccc3)c3sc(NC(c4ccccc4O)P(=O)(Oc4ccccc4)Oc4ccccc4)nc23)cc1 (stereo not drawn)
IC50 (SRB): > 100 µM

CN(CC[C@H](N)CC(=O)N[C@H]1C=C[C@H](n2ccc(N)nc2=O)O[C@@H]1C(=O)O)C(=N)N
IC50: 13.9 µM

CO[C@H]1/C=C/O[C@@]2(C)Oc3c(C)c(O)c4c(O)c(c(/C=N/N5CCN(C)CC5)c(O)c4c3C2=O)NC(=O)/C(C)=C\C=C\[C@H](C)[C@H](O)[C@@H](C)[C@@H](O)[C@@H](C)[C@H](OC(C)=O)[C@@H]1C
IC50: 113 µM

Nc1nc(N)c(CNCCc2cccc(F)c2)c(C2CC2)n1
IC50 (SRB): > 100 µM

Cn1cc2c3c1C(=O)C(N)=C(Cl)C3=NCC2
IC50 (MTT; 72 h): > 21.3 µM

Nc1nc(N)c(CNCCc2ccc(Cl)c(Cl)c2)c(C2CC2)n1
IC50 (SRB): 21 µM

[C-]#[N+]C(C)(C)C[C@@H]1C[C@H](C)[C@H]2CC[C@H](C)[C@@]3([N+]#[C-])CCC(=C)[C@@H]1[C@H]23
IC50: 99.7 µM

N#CCCOc1ccc(Oc2ccccc2)cc1
CC50 (72 h): > 20 µM

COc1ccccc1CCNCc1c(N)nc(N)nc1C1CC1
IC50 (SRB): > 100 µM
